Here are results for 3 compounds from ChEMBL document CHEMBL1135477, “Antifungal agents. 10. New derivatives of 1-[(aryl)[4-aryl-1H-pyrrol-3-yl]methyl]-1H-imidazole, synthesis, anti-candida activity, and quantitative structure-analysis relationship studies” (J Med Chem, 2002).

≈ marks a conversion by molar mass, not a printed value.

What all share (assay type): functional
Series [1] deals with Candida albicans. Nature of the series: In vitro antifungal activity against 40 strains of Candida albicans at pH 5.8; (range is from 1 to 32). An outline of the steps:
(§1)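 Broth serial-dilution MIC against 40 clinical C. albicans isolates from hospitalized patients, grown in Sabouraud broth at pH 7.2 or 5.8. Cells were pre-grown 18 h at 37 °C, inoculated at 10³/mL, and read at 24 h, 37 °C. Doubling dilutions ran 0.25–256 μg/mL from a DMSO/water solution. MIC was the lowest concentration with no visible growth against a DMSO/water blank.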

Series [2] concerns Candida. Nature of the series: Tested In vitro for antifungal activity against Candida species. at pH 7.2; (percent of resistant species at 256 ug/mL). An outline of the steps: (§2)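 Broth serial-dilution test in Sabouraud broth at pH 7.2 or 5.8, against 3 fresh clinical non-albicans isolates (two C. glabrata, one C. krusei). Inocula were 10³/mL, pre-grown 18 h at 37 °C. Compound was twofold-diluted over 0.25–256 µg/mL and read at 24 h, 37 °C for visible growth.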

Series [3] concerns Candida. In words: Tested in vitro for antifungal activity against Candida species. at pH 5.8 (percent of resistant species at 256 ug/mL). Summed up: as §2
Series [4] has as its system Candida albicans. Nature of the series: In vitro antifungal activity against 40 strains of Candida albicans at pH 5.8. An outline of the steps: as §1
In series [5] the target is Lanosterol 14-alpha demethylase (Candida albicans (strain SC5314 / ATCC MYA-2876) (Yeast), UniProt P10613). In words: Anticandida activity- (MIC90 compound) / (MIC90 bifonazole).
Lanosterol 14-alpha demethylase, sequence (P10613 whole entry): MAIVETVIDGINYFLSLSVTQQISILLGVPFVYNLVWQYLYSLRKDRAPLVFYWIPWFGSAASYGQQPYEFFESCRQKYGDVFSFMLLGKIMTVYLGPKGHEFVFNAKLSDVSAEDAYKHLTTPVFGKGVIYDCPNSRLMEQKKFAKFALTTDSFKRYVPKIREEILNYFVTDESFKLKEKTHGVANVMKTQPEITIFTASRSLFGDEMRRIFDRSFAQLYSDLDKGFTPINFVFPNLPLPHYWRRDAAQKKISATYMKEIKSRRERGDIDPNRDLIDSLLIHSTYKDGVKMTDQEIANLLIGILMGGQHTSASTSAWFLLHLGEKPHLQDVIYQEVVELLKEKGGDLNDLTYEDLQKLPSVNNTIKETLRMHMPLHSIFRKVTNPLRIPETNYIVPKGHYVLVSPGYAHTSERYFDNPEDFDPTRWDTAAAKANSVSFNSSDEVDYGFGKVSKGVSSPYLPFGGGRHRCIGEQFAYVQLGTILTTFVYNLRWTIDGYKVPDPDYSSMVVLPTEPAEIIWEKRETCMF
The subject of series [6] is Candida albicans. In words: In vitro antifungal activity against 40 strains of Candida albicans at pH 5.8; (percent of resistant species at 256 ug/mL). Summed up:
(§3)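 Broth serial-dilution test in Sabouraud broth at pH 7.2 or 5.8, against 40 fresh clinical C. albicans isolates from hospitalized patients. Inocula were 10³/mL, pre-grown 18 h at 37 °C in Sabouraud dextrose broth. Compound from a DMSO/water stock was twofold-diluted over 0.25–256 µg/mL. Visible growth was read at 24 h, 37 °C.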

The test system of series [7] is Candida albicans. Nature of the series: In vitro antifungal activity against 40 strains of Candida albicans at pH 7.2; (percent of resistant species at 256 ug/mL). An outline of the steps:
as §3

The subject of series [8] is Candida albicans. In words: In vitro antifungal activity against 40 strains of Candida albicans at pH 7.2; minimum inhibitory concentration (range is from 4 to 64). Summed up: as §1
The subject of series [9] is Candida. In words: Tested In vitro for antifungal activity against Candida species. at pH 7.2; (range is from 8 to 128). Summed up: (§4)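 Liquid serial-dilution MIC against 3 freshly isolated clinical Candida strains (two C. glabrata, one C. krusei) in Sabouraud broth at pH 7.2 or 5.8. Inoculum was 10³/mL after 18 h pre-culture at 37 °C, read at 24 h, 37 °C. Range was 0.25–256 μg/mL. Endpoint was no visible growth versus a DMSO/water blank.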

The test system of series [10] is Candida. In words: Tested in vitro for antifungal activity against Candida species. at pH 5.8; range is from 4 to 16. Summed up: (§5)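 Fresh clinical isolates (two C. glabrata, one C. krusei) were pre-grown 18 h at 37 °C in Sabouraud dextrose broth. Broth double-dilution was run in Sabouraud broth at pH 5.8 or 7.2 over 0.25–256 µg/mL from a DMSO/water stock, with 10³/mL inoculum.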

Series [11] deals with Candida. In words: Tested In vitro for antifungal activity against Candida species. at pH 7.2. Summed up: as §4
Series [12] has as its system Candida. In words: Tested in vitro for antifungal activity against Candida species. at pH 5.8. An outline of the steps: as §4
Series [13] relates to Candida albicans. Nature of the series: In vitro antifungal activity against 40 strains of Candida albicans at pH 7.2. Summed up: as §1
For series [14], the system named is Candida. Nature of the series: Tested in vitro for antifungal activity against Candida species. at pH 7.2 (percent of resistant species at 256 ug/mL). An outline of the steps:
as §2

Series [15] deals with Candida albicans. In words: Tested in vitro for antifungal activity against Candida albicans at pH 5.8. Summed up:
as §1

Series [16] has as its system Candida albicans. Nature of the series: In vitro antifungal activity against Candida albicans (40 strains) at pH 7.2(value ranges from 0.5 to 32). Summed up:
as §1

In series [17] the test system is Candida albicans. Nature of the series: Tested in vitro for antifungal activity against Candida albicans at pH 5.8 (range 1-8). Summed up: as §1
Series [18] relates to Candida. Nature of the series: Tested in vitro for antifungal activity against Candida species. at pH 7.2 (value ranges from 0.5 to 8). Summed up:
as §5

Series [19] relates to Candida. In words: Tested in vitro for antifungal activity against Candida species. at pH 7.2. An outline of the steps: as §5
Series [20] has as its system Candida albicans. Nature of the series: In vitro antifungal activity against Candida albicans (40 strains) at pH 5.8,(percent of resistant species at 256 ug/mL). Summed up:
as §3

The test system of series [21] is Candida albicans. In words: In vitro antifungal activity against Candida albicans (40 strains) at pH 7.2,(percent of resistant species at 256 ug/mL). Summed up: as §3
For series [22], the system named is Candida albicans. Nature of the series: In vitro antifungal activity against Candida albicans (40 strains) at pH 7.2. Summed up: as §1
The test system of series [23] is Candida. Nature of the series: (§6) In vitro antifungal activity against 40 strains at pH 5.8,(percent of resistant species at 256 ug/mL). An outline of the steps: as §3
Series [24] has as its system Candida. In words: In vitro antifungal activity against candida Spp (Candida glabrata, Candida krusei) at pH 5.8,(percent of resistant species at 256 ug/mL). An outline of the steps: as §2
The test system of series [25] is Candida albicans. Nature of the series: In vitro antifungal activity against 40 strains at pH 7.2 minimum inhibitory concentration. An outline of the steps: (§7)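 Inocula were 10³/mL, pre-grown 18 h at 37 °C. MIC is the lowest concentration with no visible growth versus a DMSO/water blank at 24 h, 37 °C. The mean MIC is ΣMICi over the total strain number; MIC50/MIC90 cover 50%/90% of strains.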

The subject of series [26] is Candida. In words: Tested in vitro for antifungal activity against candida Spp (Candida glabrata, Candida krusei) at pH 7.2 (percent of resistant species at 256 ug/mL). An outline of the steps:
as §2

The subject of series [27] is Candida albicans. Nature of the series: In vitro antifungal activity against 40 strains at pH 7.2. Summed up:
as §7

Series [28] concerns Candida. In words: Tested In vitro for antifungal activity against candida Spp (Candida glabrata, Candida krusei) at pH 5.8. Summed up: (§8)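 Inocula were 10³/mL, pre-grown 18 h at 37 °C. MIC is the lowest concentration with no visible growth versus a blank at 24 h, 37 °C. The mean MIC is ΣMICi over the strain number; MIC50/MIC90 are also reported.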
Series [29] concerns Candida. In words: Tested In vitro for antifungal activity against candida Spp (Candida glabrata, Candida krusei) at pH 7.2. Summed up: as §8
The subject of series [30] is Candida albicans. In words: Tested In vitro for antifungal activity at pH 5.8.
For series [31], the system named is Candida albicans. In words: In vitro antifungal activity against 40 strains at pH 7.2, (percent of resistant species at 256 ug/mL). Summed up:
as §3

The subject of series [32] is Candida albicans. Described as §6. An outline of the steps:
as §3

What is called MIC is the lowest concentration that inhibits growth of the organism. Read a high MIC as a less susceptible organism. For orientation: MIC50 means the lowest concentration that inhibits either 50% of growth or 50% of the strains tested, depending on the study. Read a low MIC50 as higher susceptibility. The MIC90 is an inhibitory concentration at the 90% level, which refers to growth in some studies and to a panel of isolates in others. Low values mean greater potency, high ones weaker potency. Take `CSc1ccc(-c2c[nH]cc2[C@H](c2ccc(Cl)cc2Cl)n2ccnc2)cc1`: the Range in [1] is 32 µg/mL; in series [8], 64 µg/mL; in [9], 128 µg/mL; in series [10] it was 16 µg/mL. The Resistance in series [2], in series [3], in series [6] and in [7] was 0% throughout. Moreover, the MIC came out at 7 mg/L (≈ 16.9 µM) in series [4], 66.6 mg/L (≈ 161 µM) in series [11], 9.3 mg/L (≈ 22.4 µM) in [12] and 9.14 mg/L (≈ 22.1 µM) in series [13]. Further, the MIC50 came out at 4 mg/L (≈ 9.65 µM) in [4], 64 mg/L (≈ 154 µM) in series [11], 8 mg/L (≈ 19.3 µM) in series [12] and 4 mg/L (≈ 9.65 µM) in series [13]. Further, the MIC90 is 8 mg/L (≈ 19.3 µM) in series [4], 128 mg/L (≈ 309 µM) in [11], 16 mg/L (≈ 38.6 µM) in series [12] and 8 mg/L (≈ 19.3 µM) in [13]. The Ratio in series [5] was determined as 3.

For `Clc1ccc(-c2c[nH]cc2[C@H](c2ccc(Cl)cc2Cl)n2ccnc2)cc1`, the Resistance in series [14], in [20], in [21] and in series [23] was 0% each time. The Ratio in series [5] was 0.8. Besides, the MIC in series [15] stood at 3.6 mg/L (≈ 8.94 µM); in series [12], 6 mg/L (≈ 14.9 µM); in [19], 5.01 mg/L (≈ 12.4 µM); in series [22], 2.14 mg/L (≈ 5.31 µM). Moreover, the MIC50 in series [15] was 1 mg/L (≈ 2.48 µM); in series [12] it was 8 mg/L (≈ 19.9 µM); in [19], 8 mg/L (≈ 19.9 µM); in [22], 2 mg/L (≈ 4.97 µM). For the same compound, the MIC90 in series [15] was found to be 2 mg/L (≈ 4.97 µM); in series [12], 64 mg/L (≈ 159 µM); in series [19] it was 8 mg/L (≈ 19.9 µM); in series [22], 4 mg/L (≈ 9.93 µM). In addition, the Range came to 32 µg/mL in series [16], 8 µg/mL in [17], 8 µg/mL in [18] and 64 µg/mL in series [12].

With `CC(=O)N1CCN(c2ccc(OCC3COC(Cn4ccnc4)(c4ccc(Cl)cc4Cl)O3)cc2)CC1` (stereo not given) [KETOCONAZOLE], the Resistance in series [24], in series [26], in [31] and in series [32] was 0% throughout. The Range was 2 µg/mL in series [25], less than 0.25 µg/mL in series [28], 2 µg/mL in series [29] and less than 0.25 µg/mL in series [30]. Further, the MIC worked out at 9.26 mg/L (≈ 17.4 µM) in series [27], 6.53 mg/L (≈ 12.3 µM) in [28], 8.6 mg/L (≈ 16.2 µM) in series [29] and 6.35 mg/L (≈ 11.9 µM) in [30]. The MIC50 in series [27] amounted to 8 mg/L (≈ 15.1 µM); in series [28], 32 mg/L (≈ 60.2 µM); in series [29], 8 mg/L (≈ 15.1 µM). Besides, the MIC90 in [27] was determined as 32 mg/L (≈ 60.2 µM); in [28], 128 mg/L (≈ 241 µM); in [29] it was 16 mg/L (≈ 30.1 µM).
